# Measurements reported in ChEMBL document CHEMBL1134409, “Design, synthesis, and discovery of a novel CCR1 antagonist” (J Med Chem, 2001).
# Columns and labels:
# [1] = target: T1, C-C chemokine receptor type 1 (Homo sapiens, UniProt P32246); test: Inhibitory activity against [125I]-MIP-1 alpha binding to human CCR1 receptors.
# T1 sequence (P32246 whole entry): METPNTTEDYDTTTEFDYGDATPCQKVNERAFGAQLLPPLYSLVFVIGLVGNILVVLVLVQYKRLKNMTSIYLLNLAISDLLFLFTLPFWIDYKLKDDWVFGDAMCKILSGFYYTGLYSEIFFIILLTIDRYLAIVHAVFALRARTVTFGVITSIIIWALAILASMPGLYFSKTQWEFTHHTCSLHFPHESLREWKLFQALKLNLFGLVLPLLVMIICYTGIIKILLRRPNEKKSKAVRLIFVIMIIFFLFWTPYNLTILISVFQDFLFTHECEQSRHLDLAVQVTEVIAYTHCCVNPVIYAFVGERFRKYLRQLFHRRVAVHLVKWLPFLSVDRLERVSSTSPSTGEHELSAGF
# Outline: (§1)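 Whole-cell binding. CHO cells transfected with the CCR receptor were detached with PBS(-) containing 2 mM EDTA and resuspended in Krebs-Ringer phosphate buffer with 0.1% BSA and 0.1% glucose. 1 × 10^5 cells were incubated with 50 pM 125I-chemokine plus antagonist for 1 h at 37 °C to reach equilibrium. Nonspecific binding was taken with 100 nM unlabeled chemokine. Ice-cold buffer was then added.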
# [2] = target: T2, C-C chemokine receptor type 1 (Mus musculus, UniProt P51675); test: Inhibitory activity against [125I]-MIP-1 alpha binding to mouse CCR1 receptors.; outline: as §1
# T2 sequence (P51675 whole entry): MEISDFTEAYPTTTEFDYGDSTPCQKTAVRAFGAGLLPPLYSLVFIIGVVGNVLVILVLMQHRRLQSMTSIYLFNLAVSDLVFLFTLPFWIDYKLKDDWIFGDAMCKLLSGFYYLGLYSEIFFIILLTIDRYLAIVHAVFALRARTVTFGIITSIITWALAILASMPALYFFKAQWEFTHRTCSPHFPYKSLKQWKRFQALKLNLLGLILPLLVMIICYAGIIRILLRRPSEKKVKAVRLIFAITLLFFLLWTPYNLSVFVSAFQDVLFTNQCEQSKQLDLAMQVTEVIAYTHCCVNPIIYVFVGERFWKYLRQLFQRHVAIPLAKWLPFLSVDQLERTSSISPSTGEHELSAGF
# [3] = target: T3, C-C chemokine receptor type 3 (Homo sapiens, UniProt P51677); test: Inhibitory activity against I-Eotaxin induced [Ca2+] response in human CCR3 receptor; format: functional
# T3 sequence (P51677 whole entry): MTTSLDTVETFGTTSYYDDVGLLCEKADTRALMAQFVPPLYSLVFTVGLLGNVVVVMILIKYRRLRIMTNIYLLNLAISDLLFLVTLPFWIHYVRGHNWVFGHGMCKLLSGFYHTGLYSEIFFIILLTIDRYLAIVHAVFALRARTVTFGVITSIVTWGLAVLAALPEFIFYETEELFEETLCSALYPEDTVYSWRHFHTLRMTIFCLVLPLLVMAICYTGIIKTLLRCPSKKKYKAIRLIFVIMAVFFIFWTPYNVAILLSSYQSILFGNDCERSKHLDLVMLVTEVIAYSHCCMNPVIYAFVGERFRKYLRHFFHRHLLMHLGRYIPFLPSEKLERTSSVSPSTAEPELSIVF
# Outline: (§2)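 Calcium flux in U937 cells transfected with CCR receptors, loaded with 1 µM Fura-2 AM for 30 min at 37 °C, washed twice and resuspended at 1×10^6 cells/mL in Krebs-Henseleit-Hepes buffer with 0.1% BSA. Stirred cuvette fluorescence read at 37 °C, excitation 340 and 380 nm, emission 510 nm, after chemokine stimulation.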
# [4] = target: C-C chemokine receptor type 5 (Homo sapiens, UniProt P51681); test: Inhibition of RANTES binding to C-C chemokine receptor type 5
# Outline: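 CCR5 binding was done on membranes, following the kit manufacturer's instructions.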
# [5] = Inhibitory activity of Fractalkine-induced increase in [Ca2+] Conc. in HEL cells at human CX3CR1 receptor; format: functional, cell-based
# Outline: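 Calcium rise evoked by fractalkine in HEL cells.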
# [6] = target: T4, Probable C-C chemokine receptor type 3 (Mus musculus, UniProt P51678); test: Inhibitory activity against I-Eotaxin induced [Ca2+] response in mouse CCR3 receptor; format: functional
# T4 sequence (P51678 whole entry): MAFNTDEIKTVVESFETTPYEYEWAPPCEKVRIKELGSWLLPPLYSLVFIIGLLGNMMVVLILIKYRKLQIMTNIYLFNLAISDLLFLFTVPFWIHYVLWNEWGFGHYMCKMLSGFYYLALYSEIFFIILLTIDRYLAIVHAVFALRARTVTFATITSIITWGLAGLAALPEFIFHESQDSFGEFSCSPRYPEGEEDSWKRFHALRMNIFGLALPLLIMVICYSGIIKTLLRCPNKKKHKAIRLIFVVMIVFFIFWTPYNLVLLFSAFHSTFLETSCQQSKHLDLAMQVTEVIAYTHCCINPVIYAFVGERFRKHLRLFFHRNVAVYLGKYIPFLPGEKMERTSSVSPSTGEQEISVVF
# Outline: (§3)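 U937 cells transfected with the CCR receptor were loaded with 1 µM Fura-2 AM for 30 min at 37 °C and washed twice. They were resuspended at 1 × 10^6 cells/mL in Krebs-Henseleit-HEPES with 0.1% BSA. The stirred cuvette suspension was read at 37 °C for chemokine-induced fluorescence change, with excitation at 340 and 380 nm and emission at 510 nm.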
# [7] = target: T2, C-C chemokine receptor type 1; test: Inhibitory activity against 125 I -MIP-1 alpha binding to mouse CCR1 receptors
# Outline: (§4)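 CCR-transfected CHO cells, detached with PBS(-)/2 mM EDTA, in Krebs-Ringer phosphate buffer with 0.1% BSA and 0.1% glucose. 1×10^5 cells incubated with 50 pM 125I-chemokine plus antagonist, 1 h at 37 °C to equilibrium. Nonspecific binding measured with 100 nM unlabeled chemokine. Reaction stopped with ice-cold binding buffer.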
# [8] = target: T1, C-C chemokine receptor type 1; test: Inhibitory activity against MIP-1 alpha- induced [Ca2+] response in U937 cells expressing human CCR1 receptor; format: functional, cell-based, U-937; outline: as §3
# [9] = target: C-C chemokine receptor type 2 (Homo sapiens, UniProt P41597); test: Inhibitory activity in human CCR2b receptor
# [10] = target: T4, Probable C-C chemokine receptor type 3; test: Inhibitory activity against I-Eotaxin alpha binding to mouse CCR3 receptors; outline: as §1
# [11] = target: T2, C-C chemokine receptor type 1; test: inhibitory activity against MIP-1 alpha- induced [Ca2+] response in U937 cells expressing mouse CCR1 receptor; format: functional, cell-based, U-937; outline: as §2
# [12] = target: T5, C-C chemokine receptor type 4 (Homo sapiens, UniProt P51679); test: Inhibitory activity against […] induced increase in intracellular [Ca2+] in KU812 cells expressing human CCR4 receptor; format: functional, cell-based
# T5 sequence (P51679 whole entry): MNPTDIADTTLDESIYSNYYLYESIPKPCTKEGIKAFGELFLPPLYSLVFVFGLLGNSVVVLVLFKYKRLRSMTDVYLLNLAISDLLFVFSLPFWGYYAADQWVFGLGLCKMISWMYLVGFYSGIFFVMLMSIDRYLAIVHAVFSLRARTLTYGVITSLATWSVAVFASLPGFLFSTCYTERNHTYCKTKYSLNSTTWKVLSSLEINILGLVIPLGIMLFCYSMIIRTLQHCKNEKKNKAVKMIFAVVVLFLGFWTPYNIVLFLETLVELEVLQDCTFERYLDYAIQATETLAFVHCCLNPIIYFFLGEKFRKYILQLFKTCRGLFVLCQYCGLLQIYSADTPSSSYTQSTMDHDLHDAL
# Outline: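 Calcium rise evoked by TARC in KU812 cells.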
# [13] = Inhibitory activity of I-interleukin-8-binding to human neutrophil at human CXCR1,2 receptor
# Outline: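 125I-interleukin-8 binding to human neutrophil membranes.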
# [14] = target: T3, C-C chemokine receptor type 3; test: Inhibitory activity against I-Eotaxin binding to human CCR3 receptors; outline: as §4
# Sequence of C-C chemokine receptor type 2 (P41597 whole entry): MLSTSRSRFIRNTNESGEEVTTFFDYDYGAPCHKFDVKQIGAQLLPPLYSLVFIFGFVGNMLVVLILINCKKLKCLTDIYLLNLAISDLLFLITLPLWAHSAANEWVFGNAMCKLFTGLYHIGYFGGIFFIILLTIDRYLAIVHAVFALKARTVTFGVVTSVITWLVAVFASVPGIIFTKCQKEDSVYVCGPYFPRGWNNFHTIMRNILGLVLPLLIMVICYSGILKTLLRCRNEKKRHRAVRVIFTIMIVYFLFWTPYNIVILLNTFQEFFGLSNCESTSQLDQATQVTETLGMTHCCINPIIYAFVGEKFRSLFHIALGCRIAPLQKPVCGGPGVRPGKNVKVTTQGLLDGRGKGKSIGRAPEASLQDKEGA
# Sequence of C-C chemokine receptor type 5 (P51681 whole entry): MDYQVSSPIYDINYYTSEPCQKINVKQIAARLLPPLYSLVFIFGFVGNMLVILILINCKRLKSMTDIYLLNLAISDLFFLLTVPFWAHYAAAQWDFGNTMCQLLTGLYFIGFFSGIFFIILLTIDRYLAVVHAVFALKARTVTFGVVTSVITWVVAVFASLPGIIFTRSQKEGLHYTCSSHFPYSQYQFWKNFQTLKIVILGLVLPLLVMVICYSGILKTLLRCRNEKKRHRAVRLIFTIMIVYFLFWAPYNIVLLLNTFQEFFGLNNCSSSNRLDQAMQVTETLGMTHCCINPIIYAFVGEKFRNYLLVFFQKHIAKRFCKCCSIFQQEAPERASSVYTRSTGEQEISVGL
Compound,IC50 [1] [µM],IC50 [2] [µM],also measured
C[N+]1(CC2CCCCCCC2)CCC(NC(=O)C2c3ccccc3Oc3ccccc32)CC1 (stereo not given),0.014,2.1,
CC[N+]1(C/C2=C/CCCCCC2)CCC(NC(=O)C2c3cc(Cl)ccc3Oc3ccc(Cl)cc32)CC1 (stereo in doubt; 2q-2),0.047,0.74,
CCCCCCN1CCC(NC(=O)C2c3ccccc3Oc3ccccc32)CC1,0.51,> 10,
C[N+]1(CC2CCCCCCC2)CCC(NC(=O)C2c3cc(Cl)ccc3Oc3ccc(Cl)cc32)CC1 (stereo not given),0.017,0.71,
CCCC[N+]1(CC2CCCCCCC2)CCC(NC(=O)C2c3ccccc3Oc3ccccc32)CC1 (stereo not given),0.005,0.38,
CC[N+]1(C/C2=C/CCCCCC2)CCC(NC(=O)C2c3ccccc3Oc3ccccc32)CC1 (stereo not given),0.002,0.063,
C[N+]1(CC2CCCCCCC2)CCC(NC(=O)C2c3cc(Br)ccc3Oc3ccc(Br)cc32)CC1 (stereo not given),,0.24,
CCC[N+]1(CC2CCCCCCC2)CCC(NC(=O)C2c3cc(Br)ccc3Oc3ccc(Br)cc32)CC1 (stereo not given),0.0031,0.14,
CC[N+]1(C/C2=C/CCCCCC2)CCC(NC(=O)C2c3cc(Cl)ccc3Oc3ccc(Cl)cc32)CC1 (stereo in doubt; 2q-1),0.0009,0.0058,IC50 [3]: 0.0061 µM; IC50 [4]: > 1 µM; IC50 [5]: > 10 µM; IC50 [6]: 0.36 µM; IC50 [7]: 0.0058 µM; IC50 [8]: 0.00073 µM; IC50 [9]: > 1 µM; IC50 [10]: 0.46 µM; IC50 [11]: 0.021 µM; IC50 [12]: > 10 µM; IC50 [13]: > 1 µM; IC50 [14]: 0.00058 µM
O=C(NC1CCN(C/C2=C/CCCCCC2)CC1)C1c2cc(Br)ccc2Oc2ccc(Br)cc21,0.15,2.5,
O=C(NC1CCN(CC2CCCCCCC2)CC1)C1c2ccccc2Oc2ccccc21,0.14,> 10,
C[N+]1(CC2CCCCCCC2)CCC(NC(=O)C(c2ccccc2)c2ccccc2)CC1 (stereo not given),0.8,> 10,
O=C(NC1CCN(C/C2=C/CCCCCC2)CC1)C1c2ccccc2Oc2ccccc21,0.051,0.59,
O=C(NC1CCN(C/C2=C/CCCCCC2)CC1)C1c2cc(Cl)ccc2Oc2ccc(Cl)cc21,0.24,1.9,
C[N+]1(CC2CCCCCCC2)CCC(NC(=O)C(O)(c2ccccc2)c2ccccc2)CC1 (stereo not given),2.1,> 10,
O=C(NC1CCN(Cc2ccccc2)CC1)C1c2ccccc2Oc2ccccc21,> 10,> 10,
N#CC(CCCN1CCC(O)(c2ccc(Cl)cc2)CC1)(c1ccccc1)c1ccccc1 [BERLEX COMPOUND],0.048,5,
O=C(NC1CCN(CC2CCCCC2)CC1)C1c2ccccc2Oc2ccccc21,0.2,> 10,

Compound,IC50 [1] [µM],IC50 [2] [µM],also measured
O=C(NC1CCN(CC2CCCCCCC2)CC1)C(c1ccccc1)c1ccccc1,1.1,> 10,
CC[N+]1(CC2CCCCCCC2)CCC(NC(=O)C2c3cc(Br)ccc3Oc3ccc(Br)cc32)CC1 (stereo not given),0.0033,0.14,
C[N+]1(CC2CCCCCCC2)CCC(NC(=O)c2c3ccccc3cc3ccccc23)CC1 (stereo not given),1.8,> 10,
C[N+]1(C/C2=C/CCCCCC2)CCC(NC(=O)C2c3ccccc3Oc3ccccc32)CC1 (stereo not given),0.0025,0.35,
C=CC[N+]1(CC2CCCCCCC2)CCC(NC(=O)C2c3ccccc3Oc3ccccc32)CC1 (stereo not given),0.0097,0.67,
O=C(NC1CCN(Cc2ccc3ccccc3c2)CC1)C1c2ccccc2Oc2ccccc21,> 10,> 10,
CC[N+]1(C/C2=C/CCCCCC2)CCC(NC(=O)C2c3cc(Cl)ccc3Oc3ccc(Cl)cc32)CC1 (stereo in doubt; 2q),0.0012,0.012,
CCC[N+]1(CC2CCCCCCC2)CCC(NC(=O)C2c3ccccc3Oc3ccccc32)CC1 (stereo not given),0.0036,0.27,
O=C(NC1CC[N+](Cc2ccccc2)(CC2CCCCCCC2)CC1)C1c2ccccc2Oc2ccccc21 (stereo not given),0.37,1.3,
O=C(NC1CCN(CC2CCCCCCC2)CC1)c1c2ccccc2cc2ccccc12,> 10,> 10,
O=C(NC1CCN(CC2CCCCCCC2)CC1)C1c2cc(Cl)ccc2Oc2ccc(Cl)cc21,> 10,> 10,
O=C(NC1CCN(CC2CCCCCCC2)CC1)C(O)(c1ccccc1)c1ccccc1,1.6,> 10,
CC[N+]1(CC2CCCCCCC2)CCC(NC(=O)C2c3ccccc3Oc3ccccc32)CC1 (stereo not given),,0.66,
CC[N+]1(C/C2=C/CCCCCC2)CCC(NC(=O)C2c3cc(Br)ccc3Oc3ccc(Br)cc32)CC1 (stereo not given),0.0019,0.012,
CCC[N+]1(C/C2=C/CCCCCC2)CCC(NC(=O)C2c3ccccc3Oc3ccccc32)CC1 (stereo not given),0.0028,0.27,
O=C(NC1CCN(CC2CCCCCCCCC2)CC1)C1c2ccccc2Oc2ccccc21,0.8,> 10,
O=C(NC1CCN(CC2CCCCCCC2)CC1)C1c2cc(Br)ccc2Oc2ccc(Br)cc21,5.1,> 10,
